“Also recorded” adds a separate entry of the source.
Legend:
C. albicans DAY185 = assay: C. albicans growth inhibition / cell viability; type: cell-based, Candida albicans; details: for MIC: Candida albicans, DAY185, 48 h, read-out: MIC of growth inhibition
[1] = test system: C. albicans DAY185 hyphae formation; assay: Hyphae formation assay; type: cell-based, Candida albicans; details: for network of hyphal growth versus vehicle control: 50 μM, 6 h incubation, Figure 3; for germ tube and hyphae formation by 6 h: 6 h post inoculation; for germ tube and hyphae formation by 6 h / hyphae at 24 h: versus vehicle-treated cells; for hyphae at 24 h: 24 h post inoculation; for C. albicans hyphae formation / hyphal morphogenesis: phase contrast microscopy
Method in brief: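 DAY185 grown overnight in BHI at 37 °C, pelleted, washed and resuspended in PBS pH 7.4. Seeded at 1×10^6 cells/well for 1 h at 37 °C, then washed twice with PBS to remove non-adherent cells. RPMI 1640 with 2% glucose plus test compound (50 μM), farnesol (50 μM) or DMSO vehicle (1% by vol.) added. Incubated at 37 °C; phase-contrast microscopy (×200) at 2.5, 6 and 24 h.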

[2] = several organic solvents; cited from earlier work
MIA PaCa-2 cells = assay: Mammalian cell cytotoxicity assay; type: cell-based, human; details: MIA PaCa-2 cell line, 24 h, MTT
[3] = test system: C. albicans DAY185 biofilm formation; assay: Biofilm time of addition assay; type: cell-based, Candida albicans; details: conclusion from the time-of-addition study
[4] = Stability in organic solvents; type: physicochemical; details: MeOH and varying H2O-MeOH mixtures, CHCl3, CH2Cl2, EtOAc

## CC(C)=CCC/C(C)=C/CC/C(C)=C/CO [farnesol, reference compound]
C. albicans DAY185
  MIC: > 200 µM
C. albicans DAY185; positive control
  effect on C. albicans cell survival: did not impede cell survival
[1]
  network of hyphal growth versus vehicle control: significantly reduced or absent from nearly all cells

## CC1(C)C=Cc2c(ccc3c2NC(=O)[C@@]32C[C@@]34NC(=O)[C@]5(CCCN5C3=O)C[C@H]4C2(C)C)O1 [Compound 2, notoamide B]
C. albicans DAY185
  MIC: > 200 µM

## CC1(C)C=Cc2c(ccc3c2NC(=O)[C@@]32[C@H](O)[C@@]34NC(=O)[C@]5(CCCN5C3=O)C[C@H]4C2(C)C)O1 [Compound 3, sclerotiamide]
C. albicans DAY185
  MIC: > 200 µM

## CC1(C)C=Cc2c(ccc3c2[N+]([O-])=C2C(C)(C)[C@@H]4CC56CCCN5C(=O)[C@]4(NC6=O)[C@H]4N5C(=O)[C@@]67CCCN6C(=O)[C@@]56[C@H](c5c(n(O)c8c9c(ccc58)OC(C)(C)C=C9)C(C)(C)[C@@H]6C7)[C@]234)O1 [Compound 17, stephacidin B]
[2]
  stability in organic solvents: degrade in several organic solvents

## CC1(C)C=Cc2c(ccc3c4c([nH]c23)C(C)(C)[C@@H]2C[C@]35CCCN3C(=O)[C@]2(NC5=O)[C@H]4O)O1 [Compound 5, notoamide R]
C. albicans DAY185
  MIC: > 200 µM

## C/C=C/C=C/C=C/[C@H]1C[C@@H](O)CC(=O)[C@@H]1C [Compound 15, waikialide A]
C. albicans DAY185
  MIC: > 200 µM
[1]
  network of hyphal growth versus vehicle control: significantly reduced or absent from nearly all cells
  germ tube and hyphae formation by 6 h: did not form germ tubes or hyphae by 6 h
  hyphae at 24 h: severely truncated hyphae
  C. albicans hyphae formation / hyphal morphogenesis: inhibited C. albicans hyphae formation in a dose dependent manner

## CC1(C)C=Cc2c(ccc3c2[N+]([O-])=C2C(C)(C)[C@@H]4C[C@]56CCCN5C(=O)[C@]4(NC6=O)[C@H]4N5C(=O)[C@@]67CCCN6C(=O)[C@@]56[C@@H]([C@]234)[C@]2(O)C(=[N+]([O-])c3c2ccc2c3C=CC(C)(C)O2)C(C)(C)[C@@H]6C7)O1 [Compound 14, waikialoid B]
C. albicans DAY185
  MIC: > 200 µM

## CC1(C)C=Cc2c(ccc3c2[N+]([O-])=C2C3=C[C@@]34NC(=O)[C@]5(CCCN5C3=O)C[C@H]4C2(C)C)O1 [Compound 7, CJ-17665]
C. albicans DAY185
  MIC: > 200 µM

## C/C=C/C=C/C=C/[C@H]1C[C@@H](O)C[C@@H](O)[C@@H]1C [Compound 16, waikialide B]
C. albicans DAY185
  MIC: > 200 µM

## CC1(C)C=Cc2c(ccc3c2[N+]([O-])=C2C(C)(C)[C@@H]4C[C@]56CCCN5C(=O)[C@]4(NC6=O)[C@H]4N5C(=O)[C@@]67CCCN6C(=O)[C@@]56[C@H](c5c([nH]c8c9c(ccc58)OC(C)(C)C=C9)C(C)(C)[C@@H]6C7)[C@]234)O1 [Compound 1, waikialoid A]
MIA PaCa-2 cells
  not toxic to mammalian (human) cells at concentrations up to: > 200 µM
C. albicans DAY185
  MIC: > 200 µM
[3]
  effect on preformed biofilms: ineffective at disrupting preformed biofilms; also recorded: likely not effective at inhibiting or disrupting preformed biofilms
[1]
  network of hyphal growth versus vehicle control: significantly reduced or absent from nearly all cells
  germ tube and hyphae formation by 6 h: did not form germ tubes or hyphae by 6 h
  hyphae at 24 h: severely truncated hyphae
  C. albicans hyphae formation / hyphal morphogenesis: inhibited C. albicans hyphal morphogenesis; also recorded: inhibited C. albicans hyphae formation in a dose dependent manner
[4]
  stability in solvents: very stable for days

## CC1(C)C=Cc2c(ccc3c4c([nH]c23)C(C)(C)[C@@H]2C[C@]35CCCN3C(=O)[C@@]2(C4)NC5=O)O1 [Compound 6, stephacidin A]
C. albicans DAY185
  MIC: > 200 µM
